Test results: ChEMBL document CHEMBL5230149, “Discovery of novel ketoxime ether derivatives with potent FXR agonistic activity, oral effectiveness and high liver/blood ratio” (Bioorg Med Chem, 2021)
Active and inactive are the calls of the source. The calls are words filed in the database; no cut-off is given here.

Legend:
[1] = target: T1, Bile acid receptor (Mus musculus) (UniProt Q60641); test: Agonist activity at FXR in C57BL/6J mouse hepatocytes assessed as upregulation of SHP mRNA expression incubated for 24 hrs by qRT-PCR analysis; assay type: cell-based; settings: Hepatocyte, filed as agonist, dose 0.4-10 µM
T1 sequence (whole entry): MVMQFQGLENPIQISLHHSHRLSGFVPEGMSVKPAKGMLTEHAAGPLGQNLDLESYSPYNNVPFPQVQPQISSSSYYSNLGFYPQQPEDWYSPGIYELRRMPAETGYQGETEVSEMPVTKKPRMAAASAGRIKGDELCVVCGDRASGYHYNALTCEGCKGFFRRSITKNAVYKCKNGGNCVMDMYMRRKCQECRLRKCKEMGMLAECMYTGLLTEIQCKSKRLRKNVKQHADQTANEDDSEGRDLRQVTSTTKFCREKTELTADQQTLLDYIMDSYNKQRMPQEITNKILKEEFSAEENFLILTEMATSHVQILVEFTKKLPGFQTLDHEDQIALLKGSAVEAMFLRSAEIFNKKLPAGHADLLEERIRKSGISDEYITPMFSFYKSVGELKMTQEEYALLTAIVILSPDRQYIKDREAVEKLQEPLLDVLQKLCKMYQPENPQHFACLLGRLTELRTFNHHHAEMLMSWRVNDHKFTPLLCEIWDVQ
Summary of the method: (§1)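 Hepatocytes isolated from overnight-fasted male C57BL/6J mice (8–12 weeks), allowed 4 h to adhere, then given vehicle (0.5% DMSO) or compound at 0.4, 2 and 10 μM for 24 h. TRIzol RNA extraction, then qRT-PCR with GAPDH normalization by ΔΔCt. Values are expressed as fold over vehicle (mean ± S.E.M, n = 3).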

[2] = target: T1, Bile acid receptor (Mus musculus); test: In vivo agonist activity at FXR in C57BL/6J mouse assessed as downregulation of CYP8B1 mRNA expression in liver at 10 mg/kg, po measured after 6 hrs by qRT-PCR analysis; assay type: functional, organism-based
Summary of the method: (§2)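 Male C57BL/6J mice (7–8 weeks) were fasted 3 h, then dosed orally once in 0.25% CMC-Na (wt/vol) vehicle. Sacrificed 6 h post-dose; liver snap-frozen at -80 °C. TRIzol RNA extraction and qRT-PCR with GAPDH normalization (ΔΔCt). Results are fold over vehicle group (mean ± S.E.M, n = 6).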

[3] = Drug uptake in ICR mouse liver at 15 mg/kg, po measured after 8 hrs by LC-MS/MS analysis; assay type: ADME, organism-based; settings: read-out: Drug uptake
Summary of the method: (§3)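 Overnight-fasted male ICR mice (n = 3 per time point) received single oral 15 mg/kg and were refed 2 h later. Blood and liver were taken at 1.5, 4 and 8 h. Serum (10 µL) was precipitated with 100 µL methanol/acetonitrile (1:1). Liver was homogenized in ten times its weight of the same solvent. Supernatants were diluted 1:1 in ACN/H₂O and analyzed by LC-MS/MS. The ratio is liver conc (ng/g) over plasma conc (ng/mL).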

[4] = target: T1, Bile acid receptor (Mus musculus); test: Agonist activity at FXR in C57BL/6J mouse hepatocytes assessed as upregulation of BSEP mRNA expression at 0.4 to 10 uM incubated for 24 hrs by qRT-PCR analysis; assay type: cell-based; settings: Hepatocyte, filed as agonist, dose 0.4-10 µM; summary of the method: as §1
[5] = target: T1, Bile acid receptor (Mus musculus); test: In vivo agonist activity at FXR in C57BL/6J mouse assessed as downregulation of CYP7A1 mRNA expression in liver at 10 mg/kg, po measured after 6 hrs by qRT-PCR analysis; assay type: functional, organism-based; summary of the method: as §2
[6] = Drug uptake in ICR mouse liver at 15 mg/kg, po measured after 1.5 hrs by LC-MS/MS analysis; assay type: ADME, organism-based; settings: read-out: Drug uptake; summary of the method: as §3
[7] = target: T2, TGR5 (G-protein coupled bile acid receptor 1) (Homo sapiens, UniProt Q8TDU6); test: Agonist activity at human TGR5 expressed in HEK293 cells co-transfected with CRE-Luc reporter plasmid assessed as receptor transactivation incubated for 5.5 hrs by luciferase reporter gene assay relative to OCA; assay type: cell-based; settings: read-out: Efficacy
T2 sequence (Q8TDU6 whole entry): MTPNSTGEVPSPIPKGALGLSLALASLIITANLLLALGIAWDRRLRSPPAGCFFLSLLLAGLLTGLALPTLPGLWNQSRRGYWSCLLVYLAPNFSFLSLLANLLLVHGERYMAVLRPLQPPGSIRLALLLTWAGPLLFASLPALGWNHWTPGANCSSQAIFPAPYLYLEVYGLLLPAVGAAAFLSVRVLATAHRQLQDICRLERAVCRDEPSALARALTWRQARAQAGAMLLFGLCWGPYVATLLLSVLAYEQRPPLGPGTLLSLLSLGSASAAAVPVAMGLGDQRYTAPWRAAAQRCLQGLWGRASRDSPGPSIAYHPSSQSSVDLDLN

[8] = Drug uptake in ICR mouse liver at 15 mg/kg, po measured after 4 hrs by LC-MS/MS analysis; assay type: ADME, organism-based; settings: read-out: Drug uptake; summary of the method: as §3
[9] = Plasma concentration in ICR mouse at 15 mg/kg, po measured after 8 hrs by LC-MS/MS analysis; assay type: ADME, organism-based; summary of the method: as §3
[10] = Plasma concentration in ICR mouse at 15 mg/kg, po measured after 1.5 hrs by LC-MS/MS analysis; assay type: ADME, organism-based; summary of the method: as §3
[11] = Plasma concentration in ICR mouse at 15 mg/kg, po measured after 4 hrs by LC-MS/MS analysis; assay type: ADME, organism-based; summary of the method: as §3
[12] = target: T3, G-protein coupled bile acid receptor 1 (Homo sapiens, UniProt Q8TDU6); test: Agonist activity at human TGR5 expressed in HEK293 cells co-transfected with CRE-Luc reporter plasmid assessed as receptor transactivation incubated for 5.5 hrs by luciferase reporter gene assay; assay type: cell-based
T3 sequence (Q8TDU6 whole entry): T2 sequence (Q8TDU6 whole entry)

Bile acid receptor = target: T4, Bile acid receptor (Homo sapiens, UniProt Q96RI1); test: Agonist activity at human FXR expressed in human Huh-7 cells co-transfected with FXRE-Luc reporter plasmid assessed as receptor transactivation incubated for 16 hrs by luciferase reporter gene assay; assay type: cell-based
T4 sequence (Q96RI1 whole entry): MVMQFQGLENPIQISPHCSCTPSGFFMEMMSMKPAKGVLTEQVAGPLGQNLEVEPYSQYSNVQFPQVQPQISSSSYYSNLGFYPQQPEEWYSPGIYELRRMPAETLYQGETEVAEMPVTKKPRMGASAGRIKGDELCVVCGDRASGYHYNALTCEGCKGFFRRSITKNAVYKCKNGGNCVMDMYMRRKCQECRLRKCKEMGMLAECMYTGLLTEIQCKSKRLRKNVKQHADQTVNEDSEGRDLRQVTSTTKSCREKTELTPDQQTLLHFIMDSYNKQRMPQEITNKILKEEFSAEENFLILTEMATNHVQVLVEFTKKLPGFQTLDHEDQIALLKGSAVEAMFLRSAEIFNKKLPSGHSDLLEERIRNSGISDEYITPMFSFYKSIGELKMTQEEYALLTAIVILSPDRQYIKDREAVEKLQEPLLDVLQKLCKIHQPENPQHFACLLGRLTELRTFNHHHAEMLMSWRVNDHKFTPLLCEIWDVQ

[13] = target: T1, Bile acid receptor (Mus musculus); test: In vivo agonist activity at FXR in C57BL/6J mouse assessed as downregulation of CYP8B1 mRNA expression in liver at 30 mg/kg, po measured after 6 hrs by qRT-PCR analysis; assay type: functional, organism-based
Summary of the method: (§4)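 Male C57BL/6J mice (7–8 weeks) fasted 3 h, then given a single oral dose; vehicle 0.25% CMC-Na (wt/vol). Killed 6 h post-dose; liver snap-frozen, stored at -80 °C. TRIzol RNA extraction, qRT-PCR, normalised to GAPDH by ΔΔCt. Values given as fold of vehicle group, mean ± SEM, n = 6.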

[14] = target: T1, Bile acid receptor (Mus musculus); test: In vivo agonist activity at FXR in C57BL/6J mouse assessed as downregulation of CYP7A1 mRNA expression in liver at 30 mg/kg, po measured after 6 hrs by qRT-PCR analysis; assay type: functional, organism-based; summary of the method: as §4

With `C/C(=N\OCc1cc(C(=O)O)ccc1C#N)c1ccc(OCc2c(-c3ccccc3OC(F)(F)F)noc2C2CC2)cc1Cl` the Activity [1] was “Dose-Dependent Effect”, the Activity [2] was “Active” and the concentration at 8 h [3] was 941 ng/g. For the same compound, the Activity [4] was “Active”, the Activity [5] was “Active” and the concentration at 1.5 h [6] was 4340 ng/g. For the same compound, the Emax at 5.5 h [7] was 0.6%, the concentration at 4 h [8] was 3580 ng/g and the concentration at 8 h [9] was 8.4 ng/mL. The concentration at 1.5 h [10] was 56.7 ng/mL, the concentration at 4 h [11] was 45.2 ng/mL and the EC50 [12] was greater than 100000 nM.

`C/C(=N\OCc1cccc(C(=O)O)c1)c1ccc(OCc2c(-c3c(Cl)cccc3Cl)noc2C2CC2)cc1Br` showed an EC50 (Bile acid receptor) of 37.2 nM.

`C/C(=N\OCc1cncc(C(=O)O)c1)c1ccc(OCc2c(-c3ccccc3OC(F)(F)F)noc2C2CC2)c(F)c1` gave an EC50 (Bile acid receptor) of 728 nM.

`C/C(=N\OCc1ccc(C(=O)O)o1)c1ccc(OCc2c(-c3c(Cl)cccc3Cl)noc2C2CC2)cc1Cl` showed an EC50 (Bile acid receptor) of 49.7 nM.

In the case of `C/C(=N\OCc1ccccc1C(=O)O)c1ccc(OCc2c(-c3c(Cl)cccc3Cl)noc2C2CC2)cc1Cl`, the EC50 (Bile acid receptor) is reported as 75.4 nM.

With `CC[C@H]1[C@@H](O)[C@@H]2[C@H](CC[C@]3(C)[C@@H]([C@H](C)CCC(=O)O)CC[C@@H]23)[C@@]2(C)CC[C@@H](O)C[C@@H]12` the Activity [1] was “Dose-Dependent Effect”, the Activity [13] was “Active” and the Activity [4] was “Active”. The Activity [14] was “Active”.

In the case of `C/C(=N\OCc1ccc(C(=O)O)cc1)c1ccc(OCc2c(-c3c(Cl)cccc3Cl)noc2C2CC2)cc1Cl`, the EC50 (Bile acid receptor) is reported as 134 nM.

`C/C(=N\OCc1cc(C(=O)O)ccc1C#N)c1ccc(OCc2c(-c3ccccc3OC(F)(F)F)noc2C2CC2)c(F)c1` gave an EC50 (Bile acid receptor) of 347 nM.

For `C/C(=N\OCc1ccc(C(=O)O)o1)c1ccc(OCc2c(-c3c(Cl)cccc3Cl)noc2C2CC2)cn1`, the EC50 (Bile acid receptor) was 1390 nM.

For `C/C(=N\OCc1cccc(C(=O)O)c1)c1ccc(OCc2c(-c3c(Cl)cccc3Cl)noc2C2CC2)c(Cl)c1`, the EC50 (Bile acid receptor) was 259 nM.

For `C/C(=N\OCc1cncc(C(=O)O)c1)c1ccc(OCc2c(-c3ccccc3OC(F)(F)F)noc2C2CC2)cc1Cl`, the EC50 (Bile acid receptor) was 54.8 nM.
